This excerpt belongs to a sample that is enriched for hits.
IDH1 R132H inh = inhibitors of IDH1 R132H reductase, primary screen, biochemical, plate reader, single point; Isocitrate dehydrogenase [NADP] cytoplasmic (Homo sapiens), O75874; diaphorase/resazurin fluorescence, 60 min; hit rate 0.18% among 70,000; inhibition, % at 10 µM; in the data active = inhibition above about 34%; inconclusive = no clear call, values can overlap the other calls; inactive = below about 11%;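 also: 0% = DMSO and 100% = no enzyme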
Target sequence (O75874 whole entry R132H): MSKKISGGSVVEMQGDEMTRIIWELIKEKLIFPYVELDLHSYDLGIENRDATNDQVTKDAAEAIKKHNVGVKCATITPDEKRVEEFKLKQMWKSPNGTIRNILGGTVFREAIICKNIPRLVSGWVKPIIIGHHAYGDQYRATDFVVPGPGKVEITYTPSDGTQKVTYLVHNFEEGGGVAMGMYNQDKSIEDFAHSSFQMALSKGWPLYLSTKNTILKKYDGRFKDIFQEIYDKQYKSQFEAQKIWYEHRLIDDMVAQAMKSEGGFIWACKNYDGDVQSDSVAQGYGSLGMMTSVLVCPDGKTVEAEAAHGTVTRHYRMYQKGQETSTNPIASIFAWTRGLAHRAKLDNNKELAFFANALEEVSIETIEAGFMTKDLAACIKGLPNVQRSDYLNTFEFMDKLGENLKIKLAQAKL
GASC1 inh = inhibitors of GASC-1 (KDM4C) histone demethylase, primary screen, biochemical, single concentration HTS. inhibition, % at 12.5 µM. GST-KDM4C 2-372, H3K9me3 peptide, LANCE TR-FRET. hit rate 0.15% among 96,000. AID 720574, 2013;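 active = mean replicate inhibition above about 25%, with at least 55% of replicates also reaching it, limit read from the data, passing the limit was not always enough; inconclusive = only one of those two conditions met; inactive = neither condition met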
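Assay system: GST-GASC-1 enzyme fragment 2-372 | Amount: 10 nM enzyme | Medium: HEPES buffer, pH 7.5, plus ascorbate | Reagent: H3K9me3 peptide substrate, Fe(II), 2-oxoglutarate | Doses: Single-point compound screen | Incubation: 30 min demethylation and 1 h detection at room temperature | Measured by: LANCE TR-FRET, excitation 340 nm, emissions 618 and 671 nm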
T cruzi growth-1 = T. cruzi intracellular proliferation inhibitors, primary screen, cell-based, beta-gal Tulahuen parasites, NIH3T3 host, luminescence; T. cruzi beta-gal in NIH3T3, GalScreen luminescence, 90 h; inhibition, % at 8.34 µM; hit rate 5.9% among 77,000; AID 624255, 2012;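 active = mean inhibition above about 93%, with at least 55% of replicates each passing it, limit read from the data, passing the limit was not always enough; inconclusive = only one of those two conditions holds; inactive = neither condition holds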
T cruzi growth-2 = T. cruzi intracellular proliferation inhibitors, confirmation, cell-based, NIH3T3 host, beta-gal parasite, luminescence, cherry-pick. shares compounds with T cruzi growth-1. T. cruzi beta-gal in NIH3T3, GalScreen luminescence, 90 h. inhibition, % at 8.35 µM. hit rate 72% among 5,600;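 active = mean replicate inhibition above about 95% and at least 55% of replicates individually reaching it, limit read from the data; inconclusive = only one of the two criteria is met; inactive = neither criterion is met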
T cruzi growth-3 = inhibitors of intracellular T. cruzi replication, confirmation, NIH3T3 host cells, beta-gal parasites, cherry-pick, set 2; shares compounds with T cruzi growth-1; T. cruzi beta-gal in NIH3T3, GalScreen luminescence, 90 h; inhibition, % at 2.09 µM; hit rate 21% among 5,600; AID 651740, 2012;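 active = mean inhibition above about 95%, with at least 55% of replicates also reaching it, limit read from the data; inconclusive = meets just one of the two conditions; inactive = meets neither condition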;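 also: plate controls were neutral control median for no effect and positive control median for full effect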
3T3 cytotox = cytotoxicity in mouse NIH/3T3 fibroblasts, confirmation, cytotoxicity control for T. cruzi proliferation inhibitor project, cell-based, cherry-pick, single point; hit rate 14% among 5,600; NIH/3T3 viability, CellTiter-Glo ATP luminescence, 90 h; cytotoxicity (signal decrease), % at 8.35 µM; shares compounds with T cruzi growth-1;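 active = mean signal decrease across replicates above about 35% based on untreated-well scatter, with enough replicates individually passing, limit read from the data; inconclusive = no rule stated though some were filed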;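 also: 0% = median of neutral control wells and 100% = median of positive control wells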
NIH3T3 tox 2 = NIH/3T3 fibroblast cytotoxicity, confirmation, cytotoxicity control, cell-based, cherry-pick, single point, set 2. inhibition, % at 24.9 µM. shares compounds with T cruzi growth-1. hit rate 56% among 5,600. NIH/3T3 viability, CellTiter-Glo ATP luminescence, 90 h;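 active = mean loss of cell viability signal at or above a set limit, and enough replicates individually reaching it; inconclusive = meets only the mean limit or only the replicate share; inactive = meets neither condition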;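 also: 0% = median of neutral control wells and 100% = median of positive control wells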
* marks the source's active call; other numbers are inactive results; ? = inconclusive; · = no result given.

SMILES	IDH1 R132H inh	GASC1 inh	T cruzi growth-1	T cruzi growth-2	T cruzi growth-3	3T3 cytotox	NIH3T3 tox 2
C[C@H](CO)N1C[C@H](C)[C@H](CN(C)S(=O)(=O)c2ccc(F)cc2)Oc2cc(Br)ccc2S1(=O)=O	-5.6	-1.9	97.6*	99.7*	28.6	32.9	65.0*
Cc1ccc(S(=O)(=O)Nc2ccc3c(c2)C(=O)N([C@@H](C)CO)C[C@@H](C)[C@@H](CN(C)Cc2ccccc2)OCCCC[C@H](C)O3)cc1	-1.8	0.0	121.5	·	·	·	·
O=C(C1CCOCC1)N1CC[C@@H]2[C@H]1c1cc(-c3cccc(F)c3)ccc1N[C@@H]2CO	·	-1.2	49.2	·	·	·	·
O=C(C1CCCC1)N1CCCCN2[C@H](CO)[C@@H](c3ccc(C#CC4(O)CCCC4)cc3)[C@@H]2C1	·	·	-23.1	·	·	·	·
Cc1ccc(S(=O)(=O)N(C)C[C@@H]2Oc3ncc(C#Cc4ccc(F)cc4)cc3C(=O)N([C@H](C)CO)C[C@@H]2C)cc1	0.1	-2.9	-8.7	·	·	·	·
C[C@H]1CN([C@@H](C)CO)S(=O)(=O)c2ccc(C#CC(C)(C)O)cc2O[C@H]1CN(C)Cc1ccc(-c2ccccc2)cc1	·	-0.2	124.3*	95.9*	113.4*	114.4*	105.4*
COc1cccc(-c2ccc([C@H]3[C@H]4CN(C(=O)NC(C)C)CCCCN4[C@H]3CO)cc2)c1	·	0.0	91.1	·	·	·	·
CCS(=O)(=O)Nc1ccc2c(c1)C(=O)N(C)C[C@@H](OC)[C@@H](C)CN(Cc1ccccn1)[C@@H](C)CO2	·	0.7	·	·	·	·	·
COc1ccccc1NC(=O)N1CCCCN2[C@H](CO)[C@H](c3ccc(-c4cccc(C)c4)cc3)[C@@H]2C1	·	-1.1	?	106.6*	102.7*	4.7	?
N#C[C@H]1[C@@H](c2ccccc2)[C@@H](CO)N1S(=O)(=O)c1cccc(F)c1	0.9	0.2	-25.7	·	·	·	·
Cc1ccc(S(=O)(=O)NCC(=O)Nc2ccccc2F)cc1	0.4	·	·	·	·	·	·
COc1cc(OC)cc(-c2nnc(SCC(=O)c3cccc([N+](=O)[O-])c3)o2)c1	-0.1	·	·	·	·	·	·
COc1ccc(S(=O)(=O)N(C)C[C@@H]2OCCCC[C@H](C)Oc3ccc(NC(=O)C4CCCCC4)cc3C(=O)N([C@H](C)CO)C[C@H]2C)cc1	1.2	-0.2	99.0*	64.3	38.5	19.8	?
O=C(C[C@@H]1CC[C@@H](NC(=O)Nc2ccccc2)[C@H](CO)O1)NCc1ccccn1	0.4	-0.3	108.2*	-12.3	-3.9	-9.2	3.4
COc1ccc(NC(=O)N(C)C[C@@H]2Oc3ncc(C#Cc4ccc(C(F)(F)F)cc4)cc3C(=O)N([C@H](C)CO)C[C@@H]2C)cc1	-0.6	-1.3	108.1*	101.5*	?	10.3	104.2*
C/C=C/c1ccc([C@@H]2[C@@H](CNC(=O)CC3CC3)N(C(=O)CC)[C@H]2CO)cc1	·	1.5	112.7*	9.0	0.2	-15.6	20.5
COc1ccc(S(=O)(=O)N(C)CC(=O)Nc2ccc(Br)cc2F)cc1C	-0.1	·	·	·	·	·	·
COCC#Cc1ccc2c(c1)O[C@H](CN(C)S(=O)(=O)c1ccc(F)cc1)[C@@H](C)CN([C@H](C)CO)S2(=O)=O	-6.4	1.0	74.7	·	·	·	·
COc1cc2c(cc1NC(=O)CCCOc1ccccc1)oc1ccccc12	0.8	·	·	·	·	·	·
Cc1ccc(NC(=O)CSc2nnc(-c3ccccc3F)n2C)cc1[N+](=O)[O-]	0.1	·	·	·	·	·	·
CCC(CC)C(=O)N1c2ccccc2CCc2ccccc21	0.5	·	·	·	·	·	·
COc1ccc(NC(=O)N2CCCCN3[C@H](C2)[C@H](c2ccc(C4=CCCC4)cc2)[C@@H]3CO)cc1	·	·	47.6	·	·	·	·
COc1cc(NC(=O)CN(C)S(=O)(=O)c2cc(Cl)ccc2Cl)cc(OC)c1	-0.4	·	·	·	·	·	·

Screening data: PubChem BioAssay, Broad Institute
